An excerpt weighted towards active compounds, which were near 1.5% of everything screened.
NTR1 agonist: agonists of human neurotensin receptor NTR1; P30989; NTR1-U2OS beta-arrestin-GFP spot imaging, agonist mode; activation, % at 20 µM; hit rate 0.17% among 330,000;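 active means activation at or above 40% of the spot to cytoplasm intensity ratio, with at least 20 cells analyzed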;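 further: 0% = DMSO without peptide and 100% = 100 nM NTR1 peptide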
APJ antag: blocks the human apelin receptor APJ; P35414; CHO-K1 APJ beta-arrestin complementation, luminescence; inhibition, % at 20 µM; hit rate 0.32% among 330,000; AID 2521;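 active means inhibition above about 40% at 20 µM, limit read from the data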;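 further: cells challenged with 10 nM apelin-13 agonist together with compound; plate controls were apelin-13 plus DMSO wells for no effect and DMSO wells lacking apelin-13 for full effect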
HTR2A ag: agonists of mouse serotonin 5-HT2A receptor (HTR2A); hit rate 0.66% among 360,000; CHO-K1 mHTR2A beta-arrestin complementation, luminescence; percent of 30 µM serotonin response; AID 624169; activation, % at 7.6 µM;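 active means activation above a run cutoff, the mean activation of all tested compounds plus 3 SD, cut at about 14% in these data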;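 further: 0% = plate median of compound wells and 100% = 30 µM serotonin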
CCR6 antag: CCR6 (human) receptor antagonism; P51684; CHO-K1 CCR6 PathHunter beta-arrestin, luminescence, CCL20-stimulated; inhibition, % at 20 µM; hit rate 0.49% among 340,000; AID 493098;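 active means compounds whose inhibition of the agonist-driven luminescence signal at 20 µM reaches about 50%, limit read from the data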;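 further: cells stimulated with CCL20 at 14 nM final; plate controls were DMSO with CCL20 for no effect and DMSO without agonist for full effect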
Target sequence (P51684 whole entry, looked up): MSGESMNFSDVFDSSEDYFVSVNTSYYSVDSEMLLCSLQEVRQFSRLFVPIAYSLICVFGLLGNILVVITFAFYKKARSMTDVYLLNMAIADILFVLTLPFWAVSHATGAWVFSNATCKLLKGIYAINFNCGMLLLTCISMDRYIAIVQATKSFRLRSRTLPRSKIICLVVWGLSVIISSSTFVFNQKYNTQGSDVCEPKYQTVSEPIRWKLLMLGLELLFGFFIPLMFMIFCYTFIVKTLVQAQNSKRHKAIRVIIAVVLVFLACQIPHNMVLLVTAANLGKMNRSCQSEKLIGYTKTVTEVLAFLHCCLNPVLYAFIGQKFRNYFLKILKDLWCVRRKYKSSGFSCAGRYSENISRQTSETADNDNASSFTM
CXCR6 block: CXCR6 (human) receptor inhibition; O00574; CHO-K1 PathHunter CXCR6 beta-arrestin, luminescence; inhibition, % at 20 µM; hit rate 0.36% among 360,000; in the data active means inhibition above about 34%, passing the limit was not always enough;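 further: antagonist mode with CXCL16 agonist at 10 nM final; 0% = 10 nM CXCL16 with DMSO and 100% = unstimulated wells without agonist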
APJ agonist: agonists of human APJ apelin receptor | P35414 | CHO-K1 APJ PathHunter beta-arrestin, luminescence; 0% DMSO wells, 100% apelin | activation, % at 20 µM | hit rate 0.11% among 330,000 | AID 2520;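 active means activation more than six SD over the plate average, tested at 20 µM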;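 further: 0% = DMSO alone and 100% = apelin-13 at 10 nM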
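Test system: CHO-K1 APJ beta-arrestin complementation cell line. Amount: cell density 1000 per well. Controls: DMSO negative, 10 nM Apelin-13 positive. Signal: luminescent beta-gal fragment complementation, chemiluminescent substrate. Read-out basis: agonist-driven arrestin binding to APJ. Timing: compound stimulation 90 min at 25 °C, detection 60 min.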
APJ ag conf: confirmation of human APJ apelin receptor agonists; shares compounds with APJ agonist; CHO-K1 APJ PathHunter beta-arrestin, luminescence; activation, % at 20 µM; hit rate 10% among 310;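 active means activation above 40%, taking the highest of four retests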;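 further: plate controls were DMSO wells for no effect and apelin-13 at 10 nM for full effect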
Starred values were filed as active, the others as inactive; / = no result shown.

SMILES	NTR1 agonist	APJ antag	HTR2A ag	CCR6 antag	CXCR6 block	APJ agonist	APJ ag conf
O=C(Nc1ccccc1N1CCOCC1)c1ccc([N+](=O)[O-])s1	0.2	-29.8	6.7	9.2	2.9	10.2*	27.3
COc1ccc(OC)c2c1cc(C(=O)N[C@H](C(=O)N1CCC(C(=O)O)CC1)C(C)C)n2C	/	/	5.9	-8.9	-0.9	/	/
O=C1/C(=C/c2ccncc2)SC(=S)N1Nc1ccccc1	5.4	-8.1	0.9	9.7	-1.8	9.8	/
COC(=O)[C@]1(Cc2ccccc2)N[C@H](CN(C)C(=O)Nc2ccc(OC)cc2)[C@@H]2C(=O)N(Cc3ccccc3)C(=O)[C@@H]21	-0.4	-7.2	0.5	1.4	2.8	12.3*	-2.6
CN1CCN(c2ccc(NC(=S)NC(=O)c3cccc4c(Br)cccc34)cc2)CC1	2.8	5.6	-12.8	49.8	8.8	-0.9	/
CCCOc1ccc(C(=O)NNC(=O)c2cccc(S(=O)(=O)N3CCN(C(C)=O)CC3)c2)cc1OC	1.0	20.0	-3.0	4.8	-4.7	-1.8	/
CC(=O)c1c(C)[nH]c(C(=O)OCC(=O)Nc2cc(Cl)ccc2[N+](=O)[O-])c1C	4.7	-15.7	11.3	-32.3	-5.1	16.8*	18.4
N#Cc1ccccc1OCC(=O)Nc1c(C(=O)C2CC2)oc2ccccc12	7.7	-7.4	-4.2	0.0	-1.0	39.9*	7.1
C=CCNC(=S)NNC(=O)Cn1c(-c2ccccc2)cc(=O)n2ncnc12	0.0	2.8	2.0	-3.8	1.1	-2.0	/
CC(CC(=O)N1CCN(c2cccc(Cl)c2)CC1)S(=O)(=O)c1ccc2c(c1)NC(=O)CO2 (centres undefined)	3.3	-49.8	2.8	-6.5	4.2	32.8*	26.1
CC(=O)c1c(C)[nH]c(C(=O)OCC(=O)Nc2ccc(C)cc2[N+](=O)[O-])c1C	-0.1	-3.4	4.0	14.5	-12.7	4.1	/
CC(C)NC(=O)COC(=O)c1ccccc1C(=O)c1ccccc1	1.9	7.5	5.0	17.6	-3.2	-3.0	/
COc1cc(C(=O)c2nccc3cc(OC)c(OC)cc23)c([N+](=O)[O-])cc1OC	3.5	-11.1	2.6	-4.4	-1.6	13.7*	3.9
CCc1ccccc1N(CC(=O)N1CCc2ccccc2C1)S(C)(=O)=O	1.9	4.9	2.2	7.4	9.9	-2.1	/
O=[N+]([O-])c1ccc(/C=N/n2c(COc3ccccc3)n[nH]c2=S)cc1	2.8	-19.4	0.3	17.0	1.8	14.2*	7.5
Oc1ccccc1CNc1ccc(Br)cn1	14.8	5.0	2.9	-4.5	-7.9	18.2*	25.7
O=C(COc1ccccc1)Nc1nnc(-c2ccc3c(c2)CCCC3)o1	0.5	-66.9	-0.5	14.1	11.8	-3.8	/
CCn1c(CC(=O)Nc2ccc(C)c(Cl)c2)nnc1SCC(=O)Nc1nc(C)cs1	1.4	-13.9	3.4	3.3	-8.3	19.6*	5.4
C#CCOCCOCCOCCNc1nc(N2CCN(C(=O)CCCCCCCCCCNC(=O)Cn3cc(CCCCCN)nn3)CC2)nc(N2CCN(C(=O)CCCCCCCCCCNC(=O)[C@H]([C@@H](C)CC)n3cc(CCCCN=C(N)N)nn3)CC2)n1	5.3	22.2	-4.4	-27.2	39.8	17.0	/
CN(Cc1ccccc1C#N)S(=O)(=O)c1cccs1	-0.9	4.8	-1.1	11.9	-1.8	-1.9	/
COc1ccc(-c2nc(-c3ccc(NC(=O)c4ccc(Br)o4)cc3)no2)cc1OC	21.5	-12.9	10.9	3.1	-3.9	47.2*	11.2
COC(=O)c1ccccc1S(=O)(=O)NNC(=O)c1ccccc1-n1cccc1	0.9	25.7	3.5	0.0	11.1	-2.1	/
CN1CCN(c2ccc(NC(=S)NC(=O)c3cccc4ccccc34)cc2)CC1	11.4	-9.1	-9.9	0.4	-0.9	27.7*	-0.7
CCOCCCNC(=O)c1cn(C)c2ccc(S(=O)(=O)N3CCCC3)cc2c1=O	-0.3	17.4	3.5	0.3	6.9	0.5	/
CCCCNc1c(-c2cccc(-c3ccc(OC)cc3)c2)nc2ccc(C)cn12	35.7	-26.3	11.6	-3.2	-11.0	52.3*	14.6
Cc1ccc(-n2nnnc2C(Cl)(Cl)c2nnnn2-c2ccc(C)cc2)cc1	20.9	-28.3	0.0	51.6*	9.4	33.7*	40.8*
CC1=NOC(=O)/C1=C/c1ccc(-c2ccc(Cl)cc2)o1	-1.4	3.7	-0.9	/	64.2*	20.1*	3.2
